The source of these data is ChEMBL document CHEMBL4371071, “Muscarinic agonist, (±)-quinuclidin-3-yl-(4-fluorophenethyl)(phenyl)carbamate: High affinity, but low subtype selectivity for human M1 - M5 muscarinic acetylcholine receptors” (Bioorg Med Chem Lett, 2019).

Assay [1] concerns the target T1, Muscarinic acetylcholine receptor M5 (Homo sapiens, UniProt P08912).
T1 sequence (P08912 whole entry): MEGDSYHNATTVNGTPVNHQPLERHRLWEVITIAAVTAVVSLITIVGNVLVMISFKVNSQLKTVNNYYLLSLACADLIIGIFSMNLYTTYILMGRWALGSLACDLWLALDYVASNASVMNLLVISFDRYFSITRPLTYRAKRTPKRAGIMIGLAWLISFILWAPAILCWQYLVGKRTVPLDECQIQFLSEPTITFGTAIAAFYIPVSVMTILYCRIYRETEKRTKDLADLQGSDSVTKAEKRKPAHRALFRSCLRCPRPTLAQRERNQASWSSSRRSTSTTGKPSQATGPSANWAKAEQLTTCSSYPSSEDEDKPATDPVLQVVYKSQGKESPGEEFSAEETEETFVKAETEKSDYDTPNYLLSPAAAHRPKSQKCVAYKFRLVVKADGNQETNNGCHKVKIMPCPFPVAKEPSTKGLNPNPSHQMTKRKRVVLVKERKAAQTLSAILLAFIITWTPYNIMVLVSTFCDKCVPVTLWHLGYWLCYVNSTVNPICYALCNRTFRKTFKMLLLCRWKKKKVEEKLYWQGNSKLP
As to the kind of experiment: Displacement of [3H]NMS from human M5 AChR expressed in CHO cell membranes after 1 to 2 hrs by liquid scintillation spectrometry method. Summed up:
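CHO membranes expressing human M5 (10 µg protein/well) with 0.3 nM [3H]NMS and analog (1 nM–100 µM) in 50 mM Tris-HCl pH 7.4, 2 h at 25 °C. Filtered on GF/B, counted by scintillation. IC50 converted to Ki; three independent experiments in duplicate.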
In general terms: Displacement assays read how much labelled ligand stays bound in the presence of the test substance.

For assay [2], the target named is T2, Muscarinic acetylcholine receptor M3 (Homo sapiens, UniProt P20309). As to conditions: CHO, at 100 µM.
Target sequence in this assay (P20309 whole entry, looked up): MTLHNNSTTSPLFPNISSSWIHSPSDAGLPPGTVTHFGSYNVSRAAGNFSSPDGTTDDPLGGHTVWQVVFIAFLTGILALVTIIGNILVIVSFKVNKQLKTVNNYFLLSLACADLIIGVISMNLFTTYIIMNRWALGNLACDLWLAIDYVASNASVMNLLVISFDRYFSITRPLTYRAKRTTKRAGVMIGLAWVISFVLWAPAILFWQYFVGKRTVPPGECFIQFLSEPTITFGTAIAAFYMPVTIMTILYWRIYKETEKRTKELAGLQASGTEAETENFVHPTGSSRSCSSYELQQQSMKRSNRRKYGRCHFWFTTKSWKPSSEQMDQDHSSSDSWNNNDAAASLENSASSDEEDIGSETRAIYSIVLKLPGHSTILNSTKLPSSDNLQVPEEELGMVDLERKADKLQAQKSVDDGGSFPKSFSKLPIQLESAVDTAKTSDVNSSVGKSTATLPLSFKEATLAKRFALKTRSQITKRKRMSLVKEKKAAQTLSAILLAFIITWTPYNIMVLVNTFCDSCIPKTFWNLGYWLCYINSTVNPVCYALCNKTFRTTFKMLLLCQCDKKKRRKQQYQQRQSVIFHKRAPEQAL
For assay [3], the target named is T3, Muscarinic acetylcholine receptor M5 (Homo sapiens) (UniProt P08912).
T3 sequence (whole entry): T1 sequence (P08912 whole entry)
As to the kind of experiment: Displacement of [3H]NMS from human M5 AChR expressed in CHO cell membranes at 100 uM after 1 to 2 hrs by liquid scintillation spectrometry method relative to control. An outline of the steps: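 CHO membranes expressing human M5 (10 µg protein/well) with 0.3 nM [3H]NMS and analog (1 nM–100 µM) in 50 mM Tris-HCl pH 7.4, 2 h at 25 °C. […] Filtered on GF/B, counted by scintillation. IC50 converted to Ki; three independent experiments in duplicate.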

The target in assay [4] is T2, Muscarinic acetylcholine receptor M3. As to the kind of experiment: Displacement of [3H]NMS from human M3 AChR expressed in CHO cell membranes after 1 to 2 hrs by liquid scintillation spectrometry method. In kind it is cell-based.
Target sequence in this assay (P20309 whole entry): as the sequence (P20309 whole entry, looked up) above
Assay [5] addresses T4, Muscarinic acetylcholine receptor M1 (Homo sapiens) (UniProt P11229).
T4 sequence (whole entry): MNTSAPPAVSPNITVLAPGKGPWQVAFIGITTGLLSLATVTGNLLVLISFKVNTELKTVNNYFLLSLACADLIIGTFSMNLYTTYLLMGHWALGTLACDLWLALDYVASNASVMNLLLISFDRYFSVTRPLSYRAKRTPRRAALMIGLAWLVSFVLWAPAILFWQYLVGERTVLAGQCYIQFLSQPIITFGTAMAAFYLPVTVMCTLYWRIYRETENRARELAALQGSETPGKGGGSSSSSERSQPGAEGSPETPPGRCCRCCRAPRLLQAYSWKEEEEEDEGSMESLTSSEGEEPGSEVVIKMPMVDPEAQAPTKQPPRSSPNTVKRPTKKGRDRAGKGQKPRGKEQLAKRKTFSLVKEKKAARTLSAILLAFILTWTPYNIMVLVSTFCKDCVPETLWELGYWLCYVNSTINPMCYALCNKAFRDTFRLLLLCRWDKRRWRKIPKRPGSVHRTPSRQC
Conditions: CHO, at 100 µM.

Assay [6] deals with T5, Muscarinic acetylcholine receptor M1 (Homo sapiens, UniProt P11229).
T5 sequence (P11229 whole entry): T4 sequence (whole entry)
As to the kind of experiment: Displacement of [3H]NMS from human M1 AChR expressed in CHO cell membranes after 1 to 2 hrs by liquid scintillation spectrometry method. Format: cell-based.

For the next assay, the species on record is Homo sapiens. As to the kind of experiment: Selectivity ratio of Ki for displacement of [3H]NMS from human M1 AChR expressed in CHO cell membranes to Ki for displacement of [3H]NMS from human M5 AChR expressed in CHO cell membranes.

Turning to `COc1ccc(COC(=O)N(c2ccccc2)C2CN3CCC2CC3)cc1OC` (stereo not drawn), the Ki stood at 550 nM in assay [1], 1020 nM in assay [4] and 770 nM in assay [6]. Besides, the Imax in assay [2] was found to be 95.4%; in assay [3], 98.7%; in assay [5], 96.8%. In the assay filed under Homo sapiens, the Ratio Ki amounted to 1.4.
Turning to `CN1CCC(OC(=O)N(CCc2ccc(F)cc2)c2ccccc2)CC1`, the Ki in assay [1] was determined as 60 nM; in assay [4], 140 nM; in assay [6] it was 70 nM. Further, the Imax in assay [2], in assay [3] and in assay [5] was 100% each time. The Ratio Ki in the assay listed under Homo sapiens is 1.2.
Regarding `COc1ccc(CCCOC(=O)N(c2ccccc2)C2CN3CCC2CC3)cc1` (stereo not drawn), the values for the Ki in assay [1], in assay [4] and in assay [6] were 640 nM, 390 nM and 590 nM, respectively. In addition, the figures for the Imax in assay [2], in assay [3] and in assay [5] were 96.8%, 99.5% and 98.5%, respectively. The Ratio Ki in the assay filed under Homo sapiens came out at 0.9.
For the compound `COc1ccc(CCCOC(=O)N(c2ccccc2)C2CN3CCC2CC3)cc1F` (stereo not drawn), the Ki in assay [1] amounted to 260 nM; in assay [4], 250 nM; in assay [6], 430 nM. Moreover, the results for the Imax in assay [2], in assay [3] and in assay [5] were 99.8%, 99.4% and 100%, respectively. For the same compound, in the assay listed under Homo sapiens, the Ratio Ki stood at 1.7.
Take `COc1ccc(COC(=O)N(c2ccccc2)C2CN3CCC2CC3)cc1` (stereo not drawn): the inhibition constant (Ki) stood at 470 nM in assay [1], 1150 nM in assay [4] and 710 nM in assay [6]. Also, the values for the Imax in assay [2], in assay [3] and in assay [5] were 95.7%, 97.1% and 97.9%, respectively. For the same compound, the Ratio Ki in the assay listed under Homo sapiens stood at 1.5.
Turning to `COc1ccc(CCN(C(=O)OC2CCN(C)CC2)c2ccccc2)cc1OC`, the figures for the inhibition constant (Ki) in assay [1], in assay [4] and in assay [6] were 380 nM, 1280 nM and 770 nM, respectively. For the same compound, the results for the Imax in assay [2], in assay [3] and in assay [5] were 96.6%, 96.5% and 99%, respectively. For the same compound, in the assay listed under Homo sapiens, the Ratio Ki was 2.
In assay [3], `CN1[C@@H]2CC[C@H]1C[C@@H](OC(=O)C(CO)c1ccccc1)C2` (stereo partly drawn) came in with an Imax of 96.7%.
`CN1CCCC(OC(=O)N(CCc2ccc(F)cc2)c2ccccc2)C1` (stereo not drawn): the Ki turned out to be 150 nM in assay [1], 350 nM in assay [4] and 120 nM in assay [6]. The Imax in assay [2] was 99%; in assay [3], 99.9%; in assay [5], 99.9%. Besides, the Ratio Ki in the assay filed under Homo sapiens turned out to be 0.8.
For `COc1ccc(CCCOC(=O)N(c2ccccc2)C2CN3CCC2CC3)cc1OC` (stereo not drawn), the Ki in assay [1] is 1610 nM; in assay [4], 1560 nM; in assay [6] it was 1460 nM. Also, the Imax in assay [2] is 96.3%; in assay [3] it was 99%; in assay [5], 97.1%. Also, the Ratio Ki in the assay listed under Homo sapiens was 0.9.
As to `O=C(OCCCc1ccccc1)N(c1ccccc1)C1CN2CCC1CC2` (stereo not drawn), the Ki in assay [1] came to 260 nM; in assay [4], 550 nM; in assay [6], 780 nM. Besides, the Imax in assay [2] was found to be 98.9%; in assay [3], 95.7%; in assay [5], 99.1%. Moreover, the Ratio Ki in the assay listed under Homo sapiens was found to be 3.
Consider `COc1ccc(CCN(C(=O)OC2C[C@H]3CC[C@H](C2)N3C)c2ccccc2)cc1` (stereo partly drawn), for which the Ki was 240 nM in assay [1], 270 nM in assay [4] and 350 nM in assay [6]. In addition, the Imax in assay [2] is 98.9%; in assay [3], 97.9%; in assay [5], 99.7%. For the same compound, the Ratio Ki in the assay filed under Homo sapiens was 1.5.
Consider `Cc1ccc(CCCOC(=O)N(c2ccccc2)C2CN3CCC2CC3)cc1F` (stereo not drawn), for which the results for the Ki in assay [1], in assay [4] and in assay [6] were 130 nM, 130 nM and 200 nM, respectively. Besides, the Imax in assay [2] is 100%; in assay [3], 99.9%; in assay [5] it was 100%. In the assay filed under Homo sapiens, the Ratio Ki turned out to be 1.5.
Consider `COc1ccc(CCN(C(=O)OC2CCCN(C)C2)c2ccccc2)cc1OC` (stereo not drawn), for which the figures for the Ki in assay [1], in assay [4] and in assay [6] were 4490 nM, 4360 nM and 4300 nM, respectively. In addition, the values for the Imax in assay [2], in assay [3] and in assay [5] were 85.6%, 89.2% and 94.3%, respectively. In addition, the Ratio Ki in the assay filed under Homo sapiens was found to be 1.
Regarding `COc1ccc(CCN(C(=O)OC2CCN(C)CC2)c2ccccc2)cc1`, the Ki in assay [1] is 190 nM; in assay [4] it was 570 nM; in assay [6] it was 280 nM. Further, the Imax in assay [2] worked out at 99.7%; in assay [3], 99.7%; in assay [5], 99.8%. Moreover, in the assay filed under Homo sapiens, the Ratio Ki amounted to 1.5.
For the compound `O=C(OCCCc1ccc(F)c(F)c1)N(c1ccccc1)C1CN2CCC1CC2` (stereo not drawn), the Ki in assay [1] was found to be 100 nM; in assay [4], 220 nM; in assay [6] it was 300 nM. The Imax in assay [2] was 99.5%; in assay [3], 99.4%; in assay [5], 100%. Further, in the assay listed under Homo sapiens, the Ratio Ki was 3.
As for `O=C(OCCc1ccccc1)N(c1ccccc1)C1CN2CCC1CC2` (stereo not drawn), the Ki in assay [1] amounted to 260 nM; in assay [4], 300 nM; in assay [6], 790 nM. For the same compound, the Imax in assay [2] amounted to 99.1%; in assay [3], 96.9%; in assay [5] it was 88.5%. Further, in the assay listed under Homo sapiens, the Ratio Ki came to 3.
Consider `COc1ccc(CCN(C(=O)OC2CCCN(C)C2)c2ccccc2)cc1` (stereo not drawn), for which the Ki was found to be 1050 nM in assay [1], 1320 nM in assay [4] and 690 nM in assay [6]. Further, the Imax in assay [2] is 96.2%; in assay [3], 97.7%; in assay [5] it was 98.6%. The Ratio Ki in the assay listed under Homo sapiens stood at 0.7.
On to `COc1ccc(CCOC(=O)N(c2ccccc2)C2CN3CCC2CC3)cc1` (stereo not drawn), for which the values for the Ki in assay [1], in assay [4] and in assay [6] were 230 nM, 420 nM and 760 nM, respectively. The Imax in assay [2] came to 99.3%; in assay [3], 98.9%; in assay [5], 98.4%. Also, the Ratio Ki in the assay listed under Homo sapiens turned out to be 3.3.
`O=C(OCCc1ccc(Cl)c(Cl)c1)N(c1ccccc1)C1CN2CCC1CC2` (stereo not drawn): the figures for the Ki in assay [1], in assay [4] and in assay [6] were 80 nM, 260 nM and 370 nM, respectively. Moreover, the results for the Imax in assay [2], in assay [3] and in assay [5] were 99.8%, 98.8% and 99.9%, respectively. Further, in the assay filed under Homo sapiens, the Ratio Ki came out at 4.5.
Take `COc1ccc(CCOC(=O)N(c2ccccc2)C2CN3CCC2CC3)cc1OC` (stereo not drawn): the values for the Ki in assay [1], in assay [4] and in assay [6] were 3490 nM, 2760 nM and 6980 nM, respectively. For the same compound, the Imax stood at 85.9% in assay [2], 94% in assay [3] and 90.6% in assay [5]. Also, the Ratio Ki in the assay filed under Homo sapiens stood at 2.
For `COc1ccc(CCN(C(=O)OC2C[C@H]3CC[C@H](C2)N3C)c2ccccc2)cc1OC` (stereo partly drawn), the figures for the Ki in assay [1], in assay [4] and in assay [6] were 1370 nM, 2800 nM and 1870 nM, respectively. Besides, the Imax in assay [2] worked out at 88.8%; in assay [3] it was 95.9%; in assay [5] it was 95.3%. The Ratio Ki in the assay filed under Homo sapiens is 1.4.
For the compound `O=C(OCCc1ccc2c(c1)OCO2)N(c1ccccc1)C1CN2CCC1CC2` (stereo not drawn), the inhibition constant Ki is 240 nM in assay [1], 290 nM in assay [4] and 630 nM in assay [6]. Further, the Imax stood at 98% in assay [2], 97.1% in assay [3] and 99.6% in assay [5]. In the assay listed under Homo sapiens, the Ratio Ki was determined as 2.6.

One may read the Ki as the equilibrium dissociation constant of an inhibitor or competing ligand from its target.
